Source: ChEMBL document CHEMBL1141604, “Benzenesulfonamide indole inhibitors of cytosolic phospholipase A2alpha: optimization of in vitro potency and rat pharmacokinetics for oral efficacy” (Bioorg Med Chem, 2008)

How the values were obtained:
Blood [1] = test: Inhibition of LTB4 production in human whole blood assay; type: functional, tissue-based
How it was run: (§1)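 Heparinized blood from healthy male volunteers (3 donors). Aliquots preincubated 15 min at 37 °C with compound in DMSO, then stimulated 15 min with 30 µM A23187 (final). Reaction stopped with 20 mM EDTA; plasma proteins precipitated with cold methanol. TXB2, LTB4, PGE2 and PGF2α measured by immunoassay kit; IC50 derived.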

Ovis aries [2] = test: Effect on Ascaris suum-induced late phase-bronchoconstriction in naturally sensitized sheep model assessed as increase in specific lung resistance at 3 mg/kg, po bid for 2 days; type: functional
How it was run: (§2)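 Naturally sensitized sheep challenged via the airways with Ascaris suum antigen. Pulmonary resistance recorded breath by breath using the esophageal balloon technique. Oral doses given in Phosal stock diluted with water, 0.25 mL/kg. Dosing BID before challenge and on challenge day, 2 h before and 8 h after. Early and late responses expressed as mean maximum % increase in specific lung resistance, compared with each sheep's historical control.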

Blood [3] = test: Inhibition of PGF2-alpha production in human whole blood assay; type: functional, tissue-based; how it was run: as §1
Ovis aries [4] = test: Effect on Ascaris suum-induced early phase-bronchoconstriction in naturally sensitized sheep model assessed as increase in specific lung resistance at 3 mg/kg, po bid for 2 days; type: functional; how it was run: as §2
Ovis aries [5] = test: Effect on Ascaris suum-induced early phase-bronchoconstriction in naturally sensitized sheep model assessed as increase in specific lung resistance at 1 mg/kg, po bid for 5 days; type: functional; how it was run: as §2
Ovis aries [6] = test: Effect on Ascaris suum-induced early phase-bronchoconstriction in naturally sensitized sheep model assessed as increase in specific lung resistance at 10 mg/kg, iv bid for 1 day; type: functional
[7] = Selectivity for human cPLA2-alpha over COX2
Rattus norvegicus [8] = test: Antiinflammatory activity against carrageenan-induced paw edema in Sprague-Dawley rat decrease in paw volume at 25 mg/kg, po administered through MC/TW formulation; type: functional; set-up: scale not given: the % may be the effect or the level left
How it was run: (§3)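 Male Sprague-Dawley rats, 190–250 g, n = 10 per group, housed 1 week beforehand. Left hind paw volume measured by plethysmometer before oral dosing in Phosal or MC/TW (0.5% methylcellulose, 2% Tween 80) vehicle. Two hours after dosing, 60 µL of 1% carrageenan in saline injected subplantar. Paw volume remeasured 3 h later; percent inhibition of swelling calculated versus vehicle.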

[9] = Oral bioavailability in Beagle dog at 5 mg/kg administered through MC/TW formulation; type: ADME, organism-based, Canis lupus familiaris; conditions: in vivo
How it was run: (§4)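 Fasted male Beagle dogs (n = 3) dosed orally in MC/TW or Phosal formulation, volume 4 or 6 mL/kg. Saphenous plasma collected over 24 h and measured by LC/MS/MS. F calculated as the dose-normalized oral/iv AUC ratio against 2 mg/kg iv.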

Blood [10] = test: Inhibition of PGE2 production in human whole blood assay; type: functional, tissue-based; how it was run: as §1
[11] = Oral bioavailability in Beagle dog at 5 mg/kg administered through Phosal formulation; type: ADME, organism-based, Canis lupus familiaris; conditions: in vivo; how it was run: as §4
[12] = Selectivity for human cPLA2-alpha over COX1
[13] = Oral bioavailability in Sprague-Dawley rat at 25 mg/kg administered through Phosal formulation; type: ADME, organism-based; conditions: in vivo
How it was run: (§5)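 Overnight-fasted male Sprague-Dawley rats (n = 3) gavaged in MC/TW or Phosal vehicle; compound at 37.5 mg/mL, diluted with water, dosed at 4 mL/kg. Jugular blood taken over 24 h; plasma analysed by LC/MS/MS. F calculated as the dose-normalized oral/iv AUC ratio, iv reference 2 mg/kg.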

Blood [14] = test: Inhibition of TXB2 production in human whole blood assay; type: functional, tissue-based; how it was run: as §1
[15] = molecular target: T1, Prostaglandin G/H synthase 2 (Homo sapiens) (UniProt P35354); test: Inhibition of COX2 at 100 uM
T1 sequence (whole entry): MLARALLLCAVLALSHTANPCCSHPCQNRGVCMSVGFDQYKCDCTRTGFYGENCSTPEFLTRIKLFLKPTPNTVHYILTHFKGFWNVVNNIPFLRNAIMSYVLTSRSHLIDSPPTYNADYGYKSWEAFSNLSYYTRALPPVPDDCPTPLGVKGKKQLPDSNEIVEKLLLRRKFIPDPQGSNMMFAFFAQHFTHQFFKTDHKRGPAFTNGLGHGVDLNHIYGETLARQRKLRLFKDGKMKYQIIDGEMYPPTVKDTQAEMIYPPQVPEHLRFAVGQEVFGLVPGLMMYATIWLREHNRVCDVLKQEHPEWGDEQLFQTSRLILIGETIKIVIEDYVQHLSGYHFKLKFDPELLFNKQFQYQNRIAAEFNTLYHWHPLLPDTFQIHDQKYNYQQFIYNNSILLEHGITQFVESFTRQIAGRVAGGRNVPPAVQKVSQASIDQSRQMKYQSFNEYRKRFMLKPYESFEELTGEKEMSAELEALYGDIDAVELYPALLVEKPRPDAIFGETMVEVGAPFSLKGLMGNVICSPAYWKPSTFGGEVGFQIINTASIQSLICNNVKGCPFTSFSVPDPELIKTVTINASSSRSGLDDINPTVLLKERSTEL

Rattus norvegicus [16] = test: Antiinflammatory activity against carrageenan-induced paw edema in Sprague-Dawley rat assessed as decrease in paw volume at 25 mg/kg, po administered through Phosal formulation; type: functional; set-up: scale not given: the % may be the effect or the level left; how it was run: as §3
[17] = Binding affinity at human cPLA2-alpha by isothermal calorimetry
How it was run: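 ITC at 30 °C. Purified human cPLA2α dialyzed into 50 mM Hepes pH 7.4, 0.3 mM EDTA, 1 mM CaCl2, 300 mM KCl. Cell held 2.5 µM protein with 1% DMSO and 940 µM Triton X-100. Syringe held 78.5 µM compound in matching buffer; twenty 10 µL injections. Buffer-only titration subtracted as background; single-site fit gave Kd and stoichiometry.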

[18] = Inhibition of human cPLA2-alpha assessed as cleavage of 7-hydroxycoumarinyl-gamma-linolenate
How it was run: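 Substrate 90 µM GLU with 120 µM DTPC. Compounds in DMSO tested in duplicate. Fluorescence (ex 355/em 460 nm) read every 4 min for 84 min; inhibition from slope. IC50 averaged from at least two independent runs.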

Rattus norvegicus [19] = test: Antiinflammatory activity against carrageenan-induced paw edema in Sprague-Dawley rat decrease in paw volume at 10 mg/kg, po administered through MC/TW formulation; type: functional; set-up: scale not given: the % may be the effect or the level left; how it was run: as §3
[20] = Clearance in Sprague-Dawley rat at 2 mg/kg, iv; type: ADME, organism-based; set-up: dose 2 mg/kg, route intravenous; conditions: in vivo
How it was run: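 Male Sprague-Dawley rats, 200–300 g, n = 3, given a single 2 mg/kg tail-vein bolus in 50% PEG-400/50% DMSO. Blood drawn via jugular cannula over 24 h and plasma acidified with HCl. Plasma levels measured by LC/MS/MS after acetonitrile precipitation with internal standard; quantitation limit 5 ng/mL. Clearance from non-compartmental analysis.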

Ovis aries [21] = test: Effect on Ascaris suum-induced late phase-bronchoconstriction in naturally sensitized sheep model assessed as increase in specific lung resistance at 1 mg/kg, po bid for 5 days; type: functional; how it was run: as §2
[22] = molecular target: Prostaglandin G/H synthase 1 (Homo sapiens) (UniProt P23219); test: Inhibition of COX1 at 100 uM
[23] = Inhibition of cPLA2-alpha in Sprague-Dawley rat whole blood assay in presence of A23187; type: tissue-based
How it was run: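 Heparinized blood from male Sprague-Dawley rats, taken by cardiac puncture. Preincubated 15 min at 37 °C with compound in DMSO, then stimulated 10 min at 37 °C with 5 µM A23187 (final). Stopped with 20 mM EDTA; plasma precipitated with cold methanol at −80 °C. TXB2 measured by immunoassay; IC50 values averaged from at least two independent runs.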

Ovis aries [24] = test: Effect on Ascaris suum-induced late phase-bronchoconstriction in naturally sensitized sheep model assessed as increase in specific lung resistance at 10 mg/kg, iv bid for 1 day; type: functional
[25] = Clearance in Beagle dog at 2 mg/kg, iv; type: ADME, organism-based, Canis lupus familiaris; set-up: dose 2 mg/kg, route intravenous; conditions: in vivo
How it was run: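 Male Beagle dogs, 8.5–13.0 kg, n = 3, fasted overnight, given 2 mg/kg iv in 20% DMSO/80% PEG-200. Saphenous blood sampled over 24 h and plasma acidified to about pH 4. Analysed by LC/MS/MS with internal standard. Clearance by non-compartmental methods.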

[26] = Oral bioavailability in Sprague-Dawley rat at 25 mg/kg administered through MC/TW formulation; type: ADME, organism-based; conditions: in vivo; how it was run: as §5
Rattus norvegicus [27] = test: Antiinflammatory activity against carrageenan-induced paw edema in Sprague-Dawley rat administered through MC/TW formulation; type: functional; how it was run: as §3

Prostaglandin G/H synthase 1 (Homo sapiens), sequence (P23219 whole entry): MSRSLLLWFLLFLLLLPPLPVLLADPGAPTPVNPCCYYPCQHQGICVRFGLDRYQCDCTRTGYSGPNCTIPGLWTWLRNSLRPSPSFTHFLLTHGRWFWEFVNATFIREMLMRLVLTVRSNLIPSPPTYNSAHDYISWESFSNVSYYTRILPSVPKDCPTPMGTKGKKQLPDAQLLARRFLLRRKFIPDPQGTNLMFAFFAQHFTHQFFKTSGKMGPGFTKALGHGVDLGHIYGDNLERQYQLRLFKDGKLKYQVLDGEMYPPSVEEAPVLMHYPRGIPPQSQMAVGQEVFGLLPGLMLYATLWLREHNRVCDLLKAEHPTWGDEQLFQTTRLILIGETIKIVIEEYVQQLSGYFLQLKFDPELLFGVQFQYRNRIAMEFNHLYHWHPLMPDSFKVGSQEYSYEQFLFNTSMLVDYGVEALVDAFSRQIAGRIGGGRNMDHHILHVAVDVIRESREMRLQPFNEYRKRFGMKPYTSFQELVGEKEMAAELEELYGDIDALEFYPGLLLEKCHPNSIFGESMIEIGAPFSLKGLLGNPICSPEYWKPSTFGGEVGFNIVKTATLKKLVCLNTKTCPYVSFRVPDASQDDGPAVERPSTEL

O=C(O)c1ccc(CCCc2c(CCNS(=O)(=O)c3c(F)cccc3C(F)(F)F)n(C(c3ccccc3)c3ccccc3)c3ccc(Cl)cc23)cc1
IC50 (Blood [1]): 82 nM
Activity (Ovis aries [2]): 29%
IC50 (Blood [3]): 110 nM
Activity (Ovis aries [4]): 379%
Activity (Ovis aries [5]): 431%
Activity (Ovis aries [6]): 346%
Selectivity ratio [7]: > 1000
Activity (Rattus norvegicus [8]): 44%
bioavailability [9]: 16%
IC50 (Blood [10]): 60 nM
bioavailability [11]: 13%
Selectivity ratio [12]: > 1000
bioavailability [13]: 5%
IC50 (Blood [14]): 120 nM
inhibition [15]: 9.9%
Activity (Rattus norvegicus [16]): 16%
Kd [17]: 80 nM
IC50 [18]: 65 nM
Activity (Rattus norvegicus [19]): 34%
clearance [20]: 14 mL/min/kg
Activity (Ovis aries [21]): 68%
inhibition [22]: 45%
IC50 [23]: 100 nM
Activity (Ovis aries [24]): 29%
clearance [25]: 1.4 mL/min/kg
bioavailability [26]: 13%
ED50 (Rattus norvegicus [27]): < 10 mg/kg
